From ChEMBL document CHEMBL3739324, “Characterization and Biological Evaluation of Diterpenoids from Casearia graveolens” (J Nat Prod, 2015) come the findings set out here.

For assay [1], the system named is PC-12. Briefly: Stimulation of NGF-mediated neurite outgrowth in rat PC12 cells incubated for 96 hrs by phase contrast microscopy. To be noted: for EC50: PC-12, 96 h. The class given is functional, cell-based. In outline:
(§1)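 PC12 cells grown at 37 °C in DMEM with 5% FBS, 5% horse serum, penicillin/streptomycin, 5% CO2. Dissociated with 1 mM EGTA in PBS for 15 min, seeded at 3 × 10^4 cells/well on poly-L-lysine. After 24 h, switched to medium with 1% FBS, 1% HS, graded compound levels, with or without NGF (20 ng/mL; 100 ng/mL positive control), for 96 h.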

In assay [2] the test system is PC-12. Briefly: Induction of neurite outgrowth in rat PC12 cells incubated for 96 hrs by phase contrast microscopy. The class given is functional, cell-based. In outline: as §1

Each structure is given as a SMILES string. Active and inactive are the calls of the source. The calls are words filed in the database; no cut-off is given here.

Take `C=CC(=C)CC[C@]1(C)[C@H](C)CC[C@@]23C(=C[C@H](OC(=O)CCC)C[C@@H]12)[C@@H](OC(C)=O)O[C@H]3OC(C)=O`: the outcome in the assay on PC-12 [1] was inactive.
For orientation: EC50 means the concentration at which the effect is half-maximal. Consider `C=CC(=C)CC[C@]1(C)[C@H](C)C[C@H](OC)[C@@]23C(=C[C@H](OC(=O)CC)C[C@@H]12)[C@@H](OC(=O)CCC)O[C@H]3OC(C)=O`, for which the EC50 with PC-12 [1] is more than 45 µM. Also, the outcome in the assay with PC-12 [2] was inactive.
As for `C=CC(=C)CC[C@]1(C)[C@H](C)CC[C@@]23C(=C[C@H](O)C[C@@H]12)[C@@H](OC)O[C@H]3OC(C)=O`, the outcome in the assay with PC-12 [1] was inactive.
In the case of `C=CC(=C)CC[C@]1(C)[C@H](C)C[C@H](OC)[C@@]23C(=C[C@H](OC(=O)CCC)C[C@@H]12)[C@@H](OC)O[C@H]3OC(C)=O`, the midpoint of the response in the assay on PC-12 [1], the EC50, lay at 20.6 µM. Further, the outcome in the assay with PC-12 [2] was inactive.
As for `C=CC(=C)CC[C@]1(C)[C@H](C)CC[C@@]23[C@H](OC(C)=O)O[C@H](OC(=O)CCC)[C@@H]2CC(=O)C[C@@H]13`, the result in the assay on PC-12 [1] was inactive.
On to `C=CC(=C)CC[C@]1(C)[C@H](C)CC[C@@]23C(=C[C@H](O)C[C@@H]12)[C@@H](OC(=O)CCC)O[C@H]3OC(C)=O`, for which the outcome in the assay on PC-12 [1] was inactive.
In the assay with PC-12 [1], `C=CC(=C)CC[C@]1(C)[C@H](C)C[C@H](OC)[C@@]23C(=C[C@H](OC(=O)CCC)C[C@@H]12)[C@@H](OC(C)=O)O[C@H]3OC(C)=O` registered an EC50 of 28.7 µM. For the same compound, in the assay on PC-12 [2], the outcome was inactive.
`C=CC(=C)CC[C@]1(C)[C@H](C)C[C@H](OC)[C@@]23C(=C[C@H](O)C[C@@H]12)[C@@H](OC)O[C@H]3OC` yielded an EC50 in the assay on PC-12 [1] of 3.3 µM. For the same compound, in the assay on PC-12 [2], the result was inactive.
With `C=CC(=C)CC[C@]1(C)[C@H](C)CC[C@@]23C(=C[C@H](OC(=O)CCC)C[C@@H]12)[C@@H](OC(=O)CCC)O[C@H]3OC(C)=O`, in the assay with PC-12 [1], the result was inactive.
The compound `C=CC(=C)CC[C@]1(C)[C@H](C)C[C@H](OC)[C@@]23C(=C[C@H](OC(=O)CC)C[C@@H]12)[C@@H](OC)O[C@H]3OC(C)=O` showed an EC50 with PC-12 [1] of 4.4 µM. The outcome in the assay with PC-12 [2] was inactive.
